Blank lines part the entries; values can stand above or below the compound they belong to. Activity calls are given as the source filed them. No cut-off for these calls is given here.
Key:
HL-60 = test: Cytotoxicity against human HL60 cells at 40 uM after 48 hrs by MTT assay; format: functional, cell-based
Mus musculus = test: Antinociceptive activity in Kunming mouse model of acetic-acid-induced writhing assessed as inhibition of writhing numbers at 5 mg/kg measured for 30 mins relative to control; format: functional; settings: for inhibition in vivo at 5 mg/kg: 0.5 h
Summary of the method: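 Acetic-acid-induced writhing model in Kunming mice (10 per group); doses 0.2, 1.0 and 5.0 mg/kg; vehicle-treated and morphine positive-control groups; inhibition of writhing relative to vehicle; mean ± SEM; one-way ANOVA with Bonferroni test. Animal work approved by institutional ethics committee.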

[1] = biological target: T1, Tyrosine-protein phosphatase non-receptor type 1 (Homo sapiens) (UniProt P18031); test: Inhibition of recombinant human PTP1B at 40 uM using pNPP as substrate preincubated for 10 mins followed by substrate addition and measured after 30 mins at 5 mins time interval for 30 mins
T1 sequence (whole entry): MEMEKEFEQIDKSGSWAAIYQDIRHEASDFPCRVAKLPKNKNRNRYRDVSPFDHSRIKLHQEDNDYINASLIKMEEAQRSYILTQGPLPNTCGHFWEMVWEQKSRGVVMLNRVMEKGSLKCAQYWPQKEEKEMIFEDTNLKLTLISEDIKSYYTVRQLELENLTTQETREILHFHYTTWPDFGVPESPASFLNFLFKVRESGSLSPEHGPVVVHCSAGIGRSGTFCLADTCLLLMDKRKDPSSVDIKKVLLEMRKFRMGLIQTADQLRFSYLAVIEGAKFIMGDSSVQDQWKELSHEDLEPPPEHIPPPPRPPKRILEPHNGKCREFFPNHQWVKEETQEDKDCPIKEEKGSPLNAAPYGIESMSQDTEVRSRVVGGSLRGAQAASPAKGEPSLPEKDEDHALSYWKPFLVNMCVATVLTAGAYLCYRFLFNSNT

RAW264.7 = test: Anti-inflammatory activity in mouse RAW264.7 cells assessed as inhibition of LPS-induced NO production at 40 uM; format: functional, cell-based
MCF7 = test: Cytotoxicity against human MCF7 cells at 40 uM after 48 hrs by MTT assay; format: functional, cell-based
SW480 = test: Cytotoxicity against human SW480 cells at 40 uM after 48 hrs by MTT assay; format: functional, cell-based
A549 = test: Cytotoxicity against human A549 cells at 40 uM after 48 hrs by MTT assay; format: functional, cell-based
SMMC-7721 = test: Cytotoxicity against human SMMC7721 cells at 40 uM after 48 hrs by MTT assay; format: functional, cell-based

inhibition [1]: inactive
Compound: C=C1[C@@H]2CC[C@@H]3C[C@@]2(C[C@@H](O)[C@@]2(O)[C@H]1C[C@H](O)C2(C)C)C[C@@]3(C)O[C@@H]1O[C@H](CO)[C@@H](O)[C@H](O)[C@H]1O
Activity (HL-60): inactive
inhibition in vivo at 5 mg/kg (Mus musculus): > 50%
inhibition (RAW264.7): inactive
Activity (MCF7): inactive
Activity (SW480): inactive
Activity (A549): inactive
Activity (SMMC-7721): inactive

inhibition [1]: inactive
Compound: C=C1[C@@H]2CC[C@@H]3C[C@@]2(C[C@@H](O)[C@@]2(O)[C@H]1C[C@H](O[C@@H]1O[C@H](CO)[C@@H](O)[C@H](O)[C@H]1O)C2(C)C)C[C@@]3(C)O
Activity (HL-60): inactive
inhibition (Mus musculus): Active
inhibition (RAW264.7): inactive
Activity (MCF7): inactive
Activity (SW480): inactive
Activity (A549): inactive
Activity (SMMC-7721): inactive

inhibition [1]: inactive
Compound: C=C1[C@H]2C[C@H](O)C(C)(C)[C@@]2(O)[C@H](O)C[C@@]23C[C@@H](CC[C@@H]12)[C@](C)(O[C@@H]1O[C@H](CO)[C@@H](O)[C@H](O)[C@H]1O)C3
Activity (HL-60): inactive
inhibition (Mus musculus): Active
inhibition (RAW264.7): inactive
Activity (MCF7): inactive
Activity (SW480): inactive
Activity (A549): inactive
Activity (SMMC-7721): inactive

inhibition [1]: inactive
Compound: C=C1[C@@H]2CC[C@@H]3[C@@H](O)[C@@]2(C[C@@H](O)[C@@]2(O)[C@H]1C[C@H](O[C@@H]1O[C@H](CO)[C@@H](O)[C@H](O)[C@H]1O)C2(C)C)C[C@@]3(C)O
Activity (HL-60): inactive
inhibition in vivo at 5 mg/kg (Mus musculus): > 50%
inhibition (RAW264.7): inactive
Activity (MCF7): inactive
Activity (SW480): inactive
Activity (A549): inactive
Activity (SMMC-7721): inactive

inhibition [1]: inactive
Compound: CC1(C)[C@@H](O[C@@H]2O[C@H](CO)[C@@H](O)[C@H](O)[C@H]2O)C[C@H]2[C@](C)(O)[C@@H]3CC[C@@H]4[C@@H](O)[C@@]3(C[C@@H](O)[C@@]21O)C[C@@]4(C)O
Activity (HL-60): inactive
inhibition in vivo at 5 mg/kg (Mus musculus): > 50%
inhibition (RAW264.7): inactive
Activity (MCF7): inactive
Activity (SW480): inactive
Activity (A549): inactive
Activity (SMMC-7721): inactive

inhibition [1]: inactive
Compound: C=C1[C@H]2C[C@H](O)C(C)(C)[C@]2(O)CC[C@@]23C[C@@](O)(CC[C@@H]12)[C@](C)(O[C@@H]1O[C@H](CO)[C@@H](O)[C@H](O)[C@H]1O)C3
Activity (HL-60): inactive
inhibition (Mus musculus): Active
inhibition (RAW264.7): inactive
Activity (MCF7): inactive
Activity (SW480): inactive
Activity (A549): inactive
Activity (SMMC-7721): inactive

inhibition [1]: inactive
Compound: C=C1[C@H]2C[C@H](O[C@@H]3O[C@H](CO)[C@@H](O)[C@H](O)[C@H]3O)C(C)(C)[C@]2(O)CC[C@@]23C[C@@](O)(CC[C@@H]12)[C@](C)(O)C3
Activity (HL-60): inactive
inhibition (RAW264.7): inactive
Activity (MCF7): inactive
Activity (SW480): inactive
Activity (A549): inactive
Activity (SMMC-7721): inactive

inhibition [1]: inactive
Compound: C[C@H]1[C@@H]2C[C@H](O[C@@H]3O[C@H](CO)[C@@H](O)[C@H](O)[C@H]3O)C(C)(C)[C@]23O[C@]12CC[C@@H]1C[C@@]2(C[C@H]3O)C[C@@]1(C)O
Activity (HL-60): inactive
inhibition (Mus musculus): Active
inhibition (RAW264.7): inactive
Activity (MCF7): inactive
Activity (SW480): inactive
Activity (A549): inactive
Activity (SMMC-7721): inactive

inhibition [1]: inactive
Compound: CC(=O)O[C@@H]1[C@H]2CC[C@H]3[C@@](C)(O)[C@@H]4C[C@H](O[C@@H]5O[C@H](CO)[C@@H](O)[C@H](O)[C@H]5O)C(C)(C)[C@@]4(O)[C@H](O)C[C@@]13C[C@@]2(C)O
Activity (HL-60): inactive
inhibition (Mus musculus): inactive
inhibition (RAW264.7): inactive
Activity (MCF7): inactive
Activity (SW480): inactive
Activity (A549): inactive
Activity (SMMC-7721): inactive

inhibition [1]: inactive
Compound: C=C1[C@@H]2CC[C@@H]3C[C@]2(C[C@@]3(C)O)[C@H](O)[C@@H](O)[C@@]2(O)[C@H]1C[C@H](O[C@@H]1O[C@H](CO)[C@@H](O)[C@H](O)[C@H]1O)C2(C)C
Activity (HL-60): inactive
inhibition (RAW264.7): inactive
Activity (MCF7): inactive
Activity (SW480): inactive
Activity (A549): inactive
Activity (SMMC-7721): inactive

inhibition [1]: inactive
Compound: C=C1[C@@H]2CC[C@@H]3[C@@H](OC(C)=O)[C@@]2(C[C@@H](O)[C@@]2(O)[C@H]1C[C@H](O[C@@H]1O[C@H](CO)[C@@H](O)[C@H](O)[C@H]1O)C2(C)C)C[C@@]3(C)O
Activity (HL-60): inactive
inhibition (Mus musculus): Active
inhibition (RAW264.7): inactive
Activity (MCF7): inactive
Activity (SW480): inactive
Activity (A549): inactive
Activity (SMMC-7721): inactive

inhibition [1]: inactive
Compound: C=C1[C@@H]2CC[C@H]3C(C)=C[C@]2(C[C@@H](O)[C@@]2(O)[C@H]1C[C@H](O[C@@H]1O[C@H](CO)[C@@H](O)[C@H](O)[C@H]1O)C2(C)C)[C@@H]3O
Activity (HL-60): inactive
inhibition in vivo at 5 mg/kg (Mus musculus): 50%
inhibition (RAW264.7): inactive
Activity (MCF7): inactive
Activity (SW480): inactive
Activity (A549): inactive
Activity (SMMC-7721): inactive

inhibition [1]: inactive
Compound: CC1=C2CC[C@@H]3[C@@H](O)[C@@]2(C[C@@H](O)[C@@]2(O)[C@H]1C[C@H](O[C@@H]1O[C@H](CO)[C@@H](O)[C@H](O)[C@H]1O)C2(C)C)C[C@@]3(C)O
Activity (HL-60): inactive
inhibition in vivo at 5 mg/kg (Mus musculus): > 50%
inhibition (RAW264.7): inactive
Activity (MCF7): inactive
Activity (SW480): inactive
Activity (A549): inactive
Activity (SMMC-7721): inactive

inhibition [1]: inactive
Compound: C=C1[C@@H]2CC[C@@H]3C[C@@]2(C[C@@H](O)[C@@]2(O)[C@H]1C[C@@H](O[C@@H]1O[C@H](CO)[C@@H](O)[C@H](O)[C@H]1O)C2(C)C)C[C@@]3(C)O
Activity (HL-60): inactive
inhibition (Mus musculus): Active
inhibition (RAW264.7): inactive
Activity (MCF7): inactive
Activity (SW480): inactive
Activity (A549): inactive
Activity (SMMC-7721): inactive

inhibition [1]: inactive
Compound: C=C1[C@@H]2CC[C@@H]3C[C@]2(C=C3C)C[C@@H](O)[C@@]2(O)[C@H]1C[C@H](O[C@@H]1O[C@H](CO)[C@@H](O)[C@H](O)[C@H]1O)C2(C)C
Activity (HL-60): inactive
inhibition (RAW264.7): inactive
Activity (MCF7): inactive
Activity (SW480): inactive
Activity (A549): inactive
Activity (SMMC-7721): inactive

inhibition [1]: inactive
Compound: C=C1[C@H]2C[C@H](O[C@@H]3O[C@H](CO)[C@@H](O)[C@H](O)[C@H]3O)C(C)(C)[C@@]2(O)[C@H](O)C[C@@]23C[C@@H](CC[C@@H]12)[C@](C)(O)C3
Activity (HL-60): inactive
inhibition (Mus musculus): inactive
inhibition (RAW264.7): inactive
Activity (MCF7): inactive
Activity (SW480): inactive
Activity (A549): inactive
Activity (SMMC-7721): inactive

inhibition [1]: inactive
Compound: C=C1[C@@H]2CC[C@@H]3[C@@H](OC(C)=O)[C@@]2(C[C@@H](O)[C@@]2(O)[C@H]1C[C@H](O)C2(C)C)C[C@@]3(C)O[C@@H]1O[C@H](CO)[C@@H](O)[C@H](O)[C@H]1O
Activity (HL-60): inactive
inhibition in vivo at 5 mg/kg (Mus musculus): > 50%
inhibition (RAW264.7): inactive
Activity (MCF7): inactive
Activity (SW480): inactive
Activity (A549): inactive
Activity (SMMC-7721): inactive

inhibition [1]: inactive
Compound: C=C1[C@H]2C[C@H](O)C(C)(C)[C@]2(O)CC[C@@]23C[C@@H](CC[C@@H]12)[C@](C)(O[C@@H]1O[C@H](CO)[C@@H](O)[C@H](O)[C@H]1O)C3
Activity (HL-60): inactive
inhibition (Mus musculus): inactive
inhibition (RAW264.7): inactive
Activity (MCF7): inactive
Activity (SW480): inactive
Activity (A549): inactive
Activity (SMMC-7721): inactive
